Columns and labels:
[1] = tested on: Rattus norvegicus; assay: Antihypertensive activity in Norwegian albino rat model of DOCA-salt-induced hypertension assessed as inhibition of systolic blood pressure at 10 mg/kg, po after 1 hr by non-invasive tail cuff method relative to control; type: functional
How it was run: (§1)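 DOCA-salt hypertensive rats; systolic pressure by tail cuff after 10 mg/kg, recorded hourly from 0 to 10 h; percent inhibition computed. Data as mean ± SEM, repeated-measures ANOVA.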

[2] = tested on: Rattus norvegicus; assay: Antihypertensive activity in Norwegian albino rat model of DOCA-salt-induced hypertension assessed as inhibition of systolic blood pressure at 10 mg/kg, po after 4 hrs by non-invasive tail cuff method relative to control; type: functional; how it was run: as §1
[3] = tested on: Rattus norvegicus; assay: Antihypertensive activity in Norwegian albino rat model of DOCA-salt-induced hypertension assessed as inhibition of systolic blood pressure at 10 mg/kg, po after 8 hrs by non-invasive tail cuff method relative to control; type: functional; how it was run: as §1
[4] = tested on: Rattus norvegicus; assay: Antihypertensive activity in Norwegian albino rat model of DOCA-salt-induced hypertension assessed as inhibition of systolic blood pressure at 10 mg/kg, po after 10 hrs by non-invasive tail cuff method relative to control; type: functional; how it was run: as §1
[5] = tested on: Rattus norvegicus; assay: Antihypertensive activity in Norwegian albino rat model of DOCA-salt-induced hypertension assessed as inhibition of systolic blood pressure at 10 mg/kg, po after 6 hrs by non-invasive tail cuff method relative to control; type: functional; how it was run: as §1
[6] = tested on: Rattus norvegicus; assay: Antihypertensive activity in Norwegian albino rat assessed as inhibition of systolic blood pressure at 10 mg/kg, po after 0.15 hrs by invasive carotid artery cannulation method relative to control; type: functional
[7] = tested on: Rattus norvegicus; assay: Antihypertensive activity in Norwegian albino rat assessed as inhibition of systolic blood pressure at 10 mg/kg, po after 1 hr by invasive carotid artery cannulation method relative to control; type: functional
[8] = tested on: Rattus norvegicus; assay: Antihypertensive activity in Norwegian albino rat model of DOCA-salt-induced hypertension assessed as inhibition of systolic blood pressure at 10 mg/kg, po after 7 hrs by non-invasive tail cuff method relative to control; type: functional; how it was run: as §1
[9] = tested on: Rattus norvegicus; assay: Antihypertensive activity in Norwegian albino rat model of DOCA-salt-induced hypertension assessed as inhibition of systolic blood pressure at 10 mg/kg, po after 5 hrs by non-invasive tail cuff method relative to control; type: functional; how it was run: as §1
[10] = molecular target: Myosin light chain kinase, smooth muscle (Homo sapiens, UniProt Q15746); assay: Inhibition of MLCK (unknown origin) incubated for 15 mins using [gamma-32P]-ATP by scintillation counting method
How it was run: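 Active MLCK thawed on ice with kinase assay and dilution buffers and substrate; reaction with γ-32P-ATP incubated 15 min at 30 °C in a water bath, spotted on phosphocellulose P81 paper, washed three times ~10 min in 1% phosphoric acid. Radioactivity by scintillation counting, blank-corrected cpm converted to specific activity (nmol/min/mg); IC50 from log plots, at least five determinations per concentration.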

[11] = Inhibition of porcine kidney ACE assessed as reduction in hippuryl-histidyl-leucine hydrolysis to hippuric acid release incubated for 30 mins high-throughput colorimetric method; parameters: species or system Sus scrofa
How it was run: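 Porcine kidney ACE in 1 M sodium borate buffer pH 8.2 with 0.3 M NaCl and 5 mM HHL substrate (stock); 37 °C for 30 min, stopped with 1 M HCl. Released hippuric acid complexed with pyridine and benzene sulfonyl chloride, cooled on ice, yellow colour read at 410 nm; IC50 from log plots, at least five determinations per concentration.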

[12] = tested on: Rattus norvegicus; assay: Antihypertensive activity in Norwegian albino rat assessed as inhibition of systolic blood pressure at 10 mg/kg, po after 3 hrs by invasive carotid artery cannulation method relative to control; type: functional
[13] = tested on: Rattus norvegicus; assay: Antihypertensive activity in Norwegian albino rat assessed as inhibition of systolic blood pressure at 10 mg/kg, po after 2 hrs by invasive carotid artery cannulation method relative to control; type: functional
[14] = tested on: Rattus norvegicus; assay: Antihypertensive activity in Norwegian albino rat model of DOCA-salt-induced hypertension assessed as inhibition of systolic blood pressure at 10 mg/kg, po after 2 hrs by non-invasive tail cuff method relative to control; type: functional; how it was run: as §1
[15] = tested on: Rattus norvegicus; assay: Gastrointestinal toxicity in Norwegian rat assessed as ulcerative index at 50 mg/kg, po after 17 hrs; type: organism-based; details: in vivo
[16] = tested on: Rattus norvegicus; assay: Antihypertensive activity in Norwegian albino rat assessed as inhibition of systolic blood pressure at 10 mg/kg, po after 4 hrs by invasive carotid artery cannulation method relative to control; type: functional
[17] = tested on: Rattus norvegicus; assay: Antihypertensive activity in Norwegian albino rat model of DOCA-salt-induced hypertension assessed as inhibition of systolic blood pressure at 10 mg/kg, po after 9 hrs by non-invasive tail cuff method relative to control; type: functional; how it was run: as §1
[18] = tested on: Rattus norvegicus; assay: Antihypertensive activity in Norwegian albino rat assessed as inhibition of systolic blood pressure at 10 mg/kg, po after 0.3 hrs by invasive carotid artery cannulation method relative to control; type: functional
[19] = tested on: Rattus norvegicus; assay: Antihypertensive activity in Norwegian albino rat model of DOCA-salt-induced hypertension assessed as inhibition of systolic blood pressure at 10 mg/kg, po after 3 hrs by non-invasive tail cuff method relative to control; type: functional; how it was run: as §1
[20] = physchem; details: buffer, pH 7.4
[21] = Oral bioavailability in Sprague-Dawley rat at 20 mg/kg by HPLC method; type: ADME, organism-based; details: in vivo
[22] = Elimination half life in Sprague-Dawley rat at 20 mg/kg, po by HPLC method; type: ADME, organism-based; details: in vivo, read-out: beta t1/2 (converted)
[23] = Tmax in Sprague-Dawley rat at 20 mg/kg, po by HPLC method; type: ADME, organism-based; details: in vivo
[24] = AUC (0 to infinity) in Sprague-Dawley rat at 10 mg/kg, iv by HPLC method; type: ADME, organism-based; parameters: dose 10 mg/kg, route intravenous, time infinity; details: in vivo
[25] = Elimination half life in Sprague-Dawley rat at 10 mg/kg, iv by HPLC method; type: ADME, organism-based; details: in vivo, read-out: beta t1/2 (converted)
[26] = Cmax in Sprague-Dawley rat at 20 mg/kg, po by HPLC method; type: ADME, organism-based; parameters: dose 20 mg/kg, route oral; details: in vivo
[27] = AUC (0 to infinity) in Sprague-Dawley rat at 20 mg/kg, po by HPLC method; type: ADME, organism-based; parameters: dose 20 mg/kg, route oral, time infinity; details: in vivo
[28] = Retardation factor of the compound by HPTLC method; type: physicochemical
How it was run: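 Pre-coated silica gel 60 F254 plates (200 µm layer); 5 µl sample applied as 5 mm bands; toluene/acetonitrile (9:1) mobile phase, ascending development to 90 mm in a chamber pre-saturated 15 min.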

[29] = Cmax in Sprague-Dawley rat at 10 mg/kg, iv by HPLC method; type: ADME, organism-based; parameters: dose 10 mg/kg, route intravenous; details: in vivo
[30] = Retention time of the compound by HPLC method; type: physicochemical
How it was run: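 HPLC run with 20 µl injection, 1.0 ml/min flow, 25 °C, detection at 343 nm or 258 nm depending on compound.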

[31] = tested on: Rattus norvegicus; assay: Antihypertensive activity in Norwegian albino rat assessed as inhibition of diastolic blood pressure at 10 mg/kg, po after 4 hrs by invasive carotid artery cannulation method relative to control
[32] = tested on: Rattus norvegicus; assay: Antihypertensive activity in Norwegian albino rat assessed as inhibition of diastolic blood pressure at 10 mg/kg, po after 2 hrs by invasive carotid artery cannulation method relative to control
[33] = tested on: Rattus norvegicus; assay: Antihypertensive activity in Norwegian albino rat assessed as inhibition of diastolic blood pressure at 10 mg/kg, po after 1 hr by invasive carotid artery cannulation method relative to control
[34] = tested on: Rattus norvegicus; assay: Antihypertensive activity in Norwegian albino rat assessed as inhibition of diastolic blood pressure at 10 mg/kg, po after 0.15 hrs by invasive carotid artery cannulation method relative to control
[35] = tested on: Rattus norvegicus; assay: Antihypertensive activity in Norwegian albino rat assessed as inhibition of diastolic blood pressure at 10 mg/kg, po after 0.3 hrs by invasive carotid artery cannulation method relative to control
[36] = tested on: Rattus norvegicus; assay: Antihypertensive activity in Norwegian albino rat assessed as inhibition of diastolic blood pressure at 10 mg/kg, po after 3 hrs by invasive carotid artery cannulation method relative to control

Myosin light chain kinase, smooth muscle, sequence (Q15746 whole entry): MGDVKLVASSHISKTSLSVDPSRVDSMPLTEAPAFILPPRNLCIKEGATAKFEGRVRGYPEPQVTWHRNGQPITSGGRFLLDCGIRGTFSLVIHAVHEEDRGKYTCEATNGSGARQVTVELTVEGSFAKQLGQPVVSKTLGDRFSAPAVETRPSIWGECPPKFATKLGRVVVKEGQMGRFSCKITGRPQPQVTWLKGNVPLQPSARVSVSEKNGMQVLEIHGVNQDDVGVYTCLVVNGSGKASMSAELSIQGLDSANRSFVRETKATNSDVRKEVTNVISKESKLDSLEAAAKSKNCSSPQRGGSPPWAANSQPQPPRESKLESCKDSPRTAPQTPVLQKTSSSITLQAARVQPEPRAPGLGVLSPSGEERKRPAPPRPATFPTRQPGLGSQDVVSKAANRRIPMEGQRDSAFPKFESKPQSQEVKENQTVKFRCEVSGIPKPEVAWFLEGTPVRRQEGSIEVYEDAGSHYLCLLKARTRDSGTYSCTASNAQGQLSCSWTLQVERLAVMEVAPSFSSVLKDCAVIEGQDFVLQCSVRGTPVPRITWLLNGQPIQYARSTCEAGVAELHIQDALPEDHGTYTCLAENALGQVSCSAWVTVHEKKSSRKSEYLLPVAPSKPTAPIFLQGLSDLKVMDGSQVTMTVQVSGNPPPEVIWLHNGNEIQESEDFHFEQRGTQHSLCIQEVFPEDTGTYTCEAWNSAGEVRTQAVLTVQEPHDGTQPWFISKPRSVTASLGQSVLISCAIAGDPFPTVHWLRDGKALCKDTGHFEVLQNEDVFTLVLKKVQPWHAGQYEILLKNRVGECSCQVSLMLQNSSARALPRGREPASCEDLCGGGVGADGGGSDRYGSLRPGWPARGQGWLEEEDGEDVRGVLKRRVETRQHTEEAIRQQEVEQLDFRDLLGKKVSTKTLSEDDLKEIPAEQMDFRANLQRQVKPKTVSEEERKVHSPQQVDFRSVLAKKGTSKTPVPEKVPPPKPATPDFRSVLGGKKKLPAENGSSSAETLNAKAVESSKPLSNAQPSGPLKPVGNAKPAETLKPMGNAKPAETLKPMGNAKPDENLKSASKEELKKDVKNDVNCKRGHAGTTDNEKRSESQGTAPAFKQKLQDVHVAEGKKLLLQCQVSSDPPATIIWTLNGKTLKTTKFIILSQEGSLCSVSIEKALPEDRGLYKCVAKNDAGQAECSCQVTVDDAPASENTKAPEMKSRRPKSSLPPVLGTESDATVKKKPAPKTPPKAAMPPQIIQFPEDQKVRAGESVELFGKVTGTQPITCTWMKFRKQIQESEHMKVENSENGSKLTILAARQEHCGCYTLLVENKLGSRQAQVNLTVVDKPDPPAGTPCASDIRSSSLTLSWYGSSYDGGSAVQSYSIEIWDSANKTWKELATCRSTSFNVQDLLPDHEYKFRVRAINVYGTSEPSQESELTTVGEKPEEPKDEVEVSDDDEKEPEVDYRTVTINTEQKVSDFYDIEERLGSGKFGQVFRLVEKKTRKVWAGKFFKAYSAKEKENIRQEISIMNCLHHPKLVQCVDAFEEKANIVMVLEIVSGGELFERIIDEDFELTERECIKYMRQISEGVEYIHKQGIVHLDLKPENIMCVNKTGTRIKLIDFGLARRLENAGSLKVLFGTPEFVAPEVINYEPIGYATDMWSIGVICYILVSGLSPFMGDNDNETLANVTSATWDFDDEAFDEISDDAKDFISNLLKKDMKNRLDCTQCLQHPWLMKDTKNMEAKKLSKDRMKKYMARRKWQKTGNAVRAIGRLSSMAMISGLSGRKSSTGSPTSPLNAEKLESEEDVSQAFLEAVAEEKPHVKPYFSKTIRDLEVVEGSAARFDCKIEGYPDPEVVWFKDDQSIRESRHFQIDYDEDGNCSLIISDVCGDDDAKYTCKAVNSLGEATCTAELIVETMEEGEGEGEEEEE

SMILES	IC50 ([10]; read-out: IC50) [µM]	IC50 ([10]; read-out: pIC50 (converted)) [µM]	IC50 [11] [µM]	inhibition in vivo at 10 mg/kg [1] [%]	inhibition in vivo at 10 mg/kg [2] [%]	inhibition in vivo at 10 mg/kg [3] [%]	inhibition in vivo at 10 mg/kg [4] [%]	inhibition in vivo at 10 mg/kg [5] [%]	inhibition in vivo at 10 mg/kg [6] [%]	inhibition in vivo at 10 mg/kg [7] [%]	inhibition in vivo at 10 mg/kg [8] [%]	inhibition in vivo at 10 mg/kg [9] [%]	inhibition in vivo at 10 mg/kg [12] [%]	inhibition in vivo at 10 mg/kg [13] [%]	inhibition in vivo at 10 mg/kg [14] [%]	UI [15]	inhibition in vivo at 10 mg/kg [16] [%]	inhibition in vivo at 10 mg/kg [17] [%]	inhibition in vivo at 10 mg/kg [18] [%]	inhibition in vivo at 10 mg/kg [19] [%]	also measured
COC(=O)C1=C(C)N=C2Sc3ccccc3N2C1c1ccc(O)c(OC)c1 (stereo not drawn)	3.67	27200	> 100	0.9	19.8	37.8	41	32.4	4.42	15.9	36.5	27.5	31	27	5.41	0.2	42.5	40.1	7.08	13.1	logD [20]: 3.89
CCOC(=O)C1=C(C)N=C2Sc3ccccc3N2C1c1cccc([N+](=O)[O-])c1 (stereo not drawn)	2.1	47600	> 100	4.89	19.1	41.8	51.1	27.6	4	21.8	37.8	23.1	42.2	28.9	10.2	0.2	52.4	47.1	20	14.2	bioavailability [21]: 56.8%; half-life [22]: 5.4 h; Tmax [23]: 0.5 h; AUC(0-inf) [24]: 1480 ng·h/mL; half-life [25]: 2.5 h; Cmax [26]: 400 ng/mL; AUC(0-inf) [27]: 840 ng·h/mL; Rf [28]: 4.2; Cmax [29]: 1630 ng/mL; Retention_time [30]: 3.045 min; logD [20]: 4.57
COC(=O)C1=C(C)NC(C)=C(C(=O)OC)C1c1ccccc1[N+](=O)[O-] [NIFEDIPINE]	2.02		2.34	4.89	19.1	47.6	54.2	32.9			41.8	23.1			10.7	0.54		52		14.2	inhibition in vivo at 10 mg/kg [31]: 53.8%; inhibition in vivo at 10 mg/kg [32]: 26.7%; inhibition in vivo at 10 mg/kg [33]: 16%; inhibition in vivo at 10 mg/kg [34]: 6.22%; inhibition in vivo at 10 mg/kg [35]: 13.8%; inhibition in vivo at 10 mg/kg [36]: 37.3%

More lines, main results first:

IC50 ([10]; read-out: IC50) [µM]	IC50 ([10]; read-out: pIC50 (converted)) [µM]	IC50 [11] [µM]	SMILES	inhibition in vivo at 10 mg/kg [1] [%]	inhibition in vivo at 10 mg/kg [2] [%]	inhibition in vivo at 10 mg/kg [3] [%]	inhibition in vivo at 10 mg/kg [4] [%]	inhibition in vivo at 10 mg/kg [5] [%]	inhibition in vivo at 10 mg/kg [6] [%]	inhibition in vivo at 10 mg/kg [7] [%]	inhibition in vivo at 10 mg/kg [8] [%]	inhibition in vivo at 10 mg/kg [9] [%]	inhibition in vivo at 10 mg/kg [12] [%]	inhibition in vivo at 10 mg/kg [13] [%]	inhibition in vivo at 10 mg/kg [14] [%]	UI [15]	inhibition in vivo at 10 mg/kg [16] [%]	inhibition in vivo at 10 mg/kg [17] [%]	inhibition in vivo at 10 mg/kg [18] [%]	inhibition in vivo at 10 mg/kg [19] [%]	also measured
2.14	46700	> 100	COC(=O)C1=C(C)N=C2Sc3ccccc3N2C1c1ccc(OC)cc1 (stereo not drawn)	1.33	20	35.6	48.9	25.3	4.42	15.9	31.1	24.4	31	27	1.78	0.54	42.5	40	7.08	13.3	logD [20]: 4.64
2.04	49000	> 100	COC(=O)C1=C(C)N=C2Sc3ccccc3N2C1c1ccc([N+](=O)[O-])cc1 (stereo not drawn)	0	24.8	42.5	46.9	38	2.21	15.9	40.3	27	31	24.8	4.87	0.2	48.7	46.9	4.42	13.7	logD [20]: 4.49

— ChEMBL document CHEMBL3616444, “Design, synthesis and pharmacological evaluation of pyrimidobenzothiazole-3-carboxylate derivatives as selective L-type calcium channel blockers” (Bioorg Med Chem, 2015)
